{"source": "ChEMBL document CHEMBL4251647", "about": "“Synthesis, anticancer activity and mechanism of action of new thiazole derivatives” (Eur J Med Chem, 2018)", "key": {"[1]": {"system": "NCI-H292", "experiment": "Cytotoxicity against human NCI-H292 cells assessed as inhibition of cell viability after 72 hrs by MTT assay", "assay_type": "functional, cell-based", "settings": "NCI-H292, 72 h", "how_it_was_run": "(§1)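 MTT assay. Leukaemic lines were seeded at 3 x 10^5 cells/mL and adherent lines at 1 x 10^5 cells/mL, then preincubated 24 h. Compounds were added at 0.098–25.0 µg/mL for 72 h, with MTT for the last 3 h. Formazan was dissolved in DMSO and read at 560 nm. IC50 came from regression; triplicate, two independent experiments.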"}, "[2]": {"system": "HL-60", "experiment": "Cytotoxicity against human HL60 cells assessed as inhibition of cell viability at 25 ug/ml after 72 hrs by MTT assay relative to control", "assay_type": "functional", "settings": "HL-60, 72 h", "how_it_was_run": "(§2)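 Single-concentration MTT screen at 25 µg/mL for 72 h. Seeding was 3 x 10^5 cells/mL (HL-60, K562) or 1 x 10^5 cells/mL (adherent), with 24 h preincubation. MTT was added for the final 3 h, formazan dissolved in DMSO and absorbance read at 560 nm. Results are given as percent inhibition ± SD.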"}, "[3]": {"system": "HEp-2", "experiment": "Cytotoxicity against human Hep2 cells assessed as inhibition of cell viability after 72 hrs by MTT assay", "assay_type": "functional, cell-based", "settings": "HEp-2, 72 h", "how_it_was_run": "as §1"}, "[4]": {"system": "HT-29", "experiment": "Cytotoxicity against human HT-29 cells assessed as inhibition of cell viability at 25 ug/ml after 72 hrs by MTT assay relative to control", "assay_type": "functional", "settings": "HT-29, 72 h", "how_it_was_run": "as §2"}, "[5]": {"system": "K562", "experiment": "Cytotoxicity against human K562 cells assessed as inhibition of cell viability after 72 hrs by MTT assay", "assay_type": "functional, cell-based", "settings": "K562, 72 h", "how_it_was_run": "as §1"}, "[6]": {"system": "K562", "experiment": "Cell cycle arrest in human K562 cells assessed as accumulation at S-phase at 34 uM after 48 hrs by flow cytometry (reference value: 17.39 +/- 0.84%)", "assay_type": "functional", "how_it_was_run": "(§3)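 K562 cells seeded at 3 x 10^5 cells/mL in RPMI-1640 and exposed 48 h at 37 °C, 5% CO2. Cells were stained with propidium iodide (Guava cell cycle kit) and 5,000 events acquired by flow cytometry. Vehicle control was 0.1% DMSO. Two independent experiments, each in triplicate.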"}, "[7]": {"system": "HL-60", "experiment": "Cytotoxicity against human HL60 cells assessed as inhibition of cell viability after 72 hrs by MTT assay", "assay_type": "functional, cell-based", "settings": "HL-60, 72 h", "how_it_was_run": "as §1"}, "[8]": {"system": "K562", "experiment": "Cell cycle arrest in human K562 cells assessed as accumulation at S-phase at 17 uM after 48 hrs by flow cytometry (reference value: 17.39 +/- 0.84%)", "assay_type": "functional", "how_it_was_run": "as §3"}, "[9]": {"experiment": "Selectivity index, ratio of IC50 for human PBMC to IC50 for human K562 cells", "assay_type": "toxicity", "settings": "human PBMC and human K562 cells, read-out: Ratio IC50", "how_it_was_run": "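Ratio of IC50 in PBMC (Alamar blue, 72 h) to IC50 in K562 cells (MTT, 72 h), calculated as SI = IC50(PBMC)/IC50(K562).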"}, "[10]": {"system": "K562", "experiment": "Induction of mitochondrial membrane potential depolarization in human K562 cells at 17 uM after 48 hrs by Rho-123 staining based flow cytometry (reference value: 12.24 +/- 0.61%)", "assay_type": "functional"}, "[11]": {"system": "K562", "experiment": "Induction of DNA damage in human K562 cells at 34 uM after 48 hrs by propidium iodide staining based flow cytometry (reference value: 3.62 +/- 0.37%)", "assay_type": "functional"}, "[12]": {"system": "K562", "experiment": "Cytotoxicity against human K562 cells assessed as inhibition of cell viability at 25 ug/ml after 72 hrs by MTT assay relative to control", "assay_type": "functional", "settings": "K562, 72 h", "how_it_was_run": "as §2"}, "[13]": {"system": "K562", "experiment": "Induction of DNA damage in human K562 cells at 17 uM after 48 hrs by propidium iodide staining based flow cytometry (reference value: 3.62 +/- 0.37%)", "assay_type": "functional"}, "[14]": {"system": "K562", "experiment": "Cell cycle arrest in human K562 cells assessed as accumulation at G1-phase at 34 uM after 48 hrs by flow cytometry (reference value: 45.54 +/- 1.34%)", "assay_type": "functional", "how_it_was_run": "as §3"}, "[15]": {"system": "PBMC", "experiment": "Cytotoxicity against human PBMC cells assessed as inhibition of cell viability after 72 hrs by alamar blue assay", "assay_type": "cell-based", "how_it_was_run": "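PBMC from healthy donors were grown in RPMI-1640 with 20% FBS and 2% phytohaemagglutinin, then plated at 10^6 cells/mL. After 24 h, compounds (0.048–25 µg/mL, in DMSO) were added for 72 h. Resazurin was added for the final 24 h and absorbance read at 570 and 595 nm as percent of control.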"}, "[16]": {"system": "K562", "experiment": "Cytotoxicity against human K562 cells assessed as inhibition of cell viability by MTT assay", "assay_type": "functional, cell-based", "settings": "TDE = time-dependent effect"}, "[17]": {"system": "K562", "experiment": "Cytotoxicity against human K562 cells assessed as inhibition of cell viability after 48 hrs by MTT assay", "assay_type": "functional, cell-based", "settings": "K562, 48 h", "how_it_was_run": "(§4)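 K562 cells (3 x 10^5 cells/mL, RPMI-1640 with 10% FBS) were treated with serial dilutions for 24 or 48 h. Viability was read by MTT (absorbance at 560 nm after DMSO solubilisation), and IC50 was obtained by regression.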"}, "[18]": {"system": "K562", "experiment": "Cytotoxicity against human K562 cells assessed as inhibition of cell viability after 24 hrs by MTT assay", "assay_type": "functional, cell-based", "settings": "K562, 24 h", "how_it_was_run": "as §4"}, "[19]": {"system": "HEp-2", "experiment": "Cytotoxicity against human Hep2 cells assessed as inhibition of cell viability at 25 ug/ml after 72 hrs by MTT assay relative to control", "assay_type": "functional", "settings": "HEp-2, 72 h", "how_it_was_run": "as §2"}, "[20]": {"system": "K562", "experiment": "Cell cycle arrest in human K562 cells assessed as accumulation at G2/M-phase at 17 uM after 48 hrs by flow cytometry (reference value: 35.97 +/- 1.94%)", "assay_type": "functional", "how_it_was_run": "as §3"}, "[21]": {"system": "Erythrocyte", "experiment": "Hemolytic activity in human erythrocytes after 1 hr by spectrophotometric method", "assay_type": "ADME, cell-based", "how_it_was_run": "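Human erythrocytes as a 2% suspension in 0.85% NaCl with 10 mM CaCl2 were exposed to 0.78–250 µg/mL for 1 h at room temperature. After centrifugation, released haemoglobin in the supernatant was read at 540 nm. Triton X-100 (1%) served as positive control; EC50 is the concentration giving 50% haemolysis.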"}, "[22]": {"system": "K562", "experiment": "Cell cycle arrest in human K562 cells assessed as accumulation at G2/M-phase at 34 uM after 48 hrs by flow cytometry (reference value: 35.97 +/- 1.94%)", "assay_type": "functional", "how_it_was_run": "as §3"}, "[23]": {"system": "K562", "experiment": "Induction of mitochondrial membrane potential depolarization in human K562 cells at 34 uM after 48 hrs by Rho-123 staining based flow cytometry (reference value: 12.24 +/- 0.61%)", "assay_type": "functional"}, "[24]": {"system": "K562", "experiment": "Cell cycle arrest in human K562 cells assessed as accumulation at G1-phase at 17 uM after 48 hrs by flow cytometry (reference value: 45.54 +/- 1.34%)", "assay_type": "functional", "how_it_was_run": "as §3"}, "[25]": {"system": "NCI-H292", "experiment": "Cytotoxicity against human NCI-H292 cells assessed as inhibition of cell viability at 25 ug/ml after 72 hrs by MTT assay relative to control", "assay_type": "functional", "settings": "NCI-H292, 72 h", "how_it_was_run": "as §2"}, "[26]": {"system": "HT-29", "experiment": "Cytotoxicity against human HT-29 cells assessed as inhibition of cell viability after 72 hrs by MTT assay", "assay_type": "functional, cell-based", "settings": "HT-29, 72 h", "how_it_was_run": "as §1"}}}
{"smiles": "FC(F)(F)c1ccc(/C=N/Nc2nc(-c3ccc(Cl)cc3Cl)cs2)cc1", "values": [{"measurement": "IC50", "setting": "[1]", "value": 10.4, "unit": "µM"}, {"measurement": "inhibition at 25 µg/mL", "setting": "[2]", "value": 91.1, "unit": "%"}, {"measurement": "IC50", "setting": "[3]", "value": 7.65, "unit": "µM"}, {"measurement": "inhibition at 25 µg/mL", "setting": "[4]", "value": 79.5, "unit": "%"}, {"measurement": "IC50", "setting": "[5]", "value": 5.48, "unit": "µM"}, {"measurement": "Activity", "setting": "[6]", "value": 6.72, "unit": "%"}, {"measurement": "IC50", "setting": "[7]", "value": 17.8, "unit": "µM"}, {"measurement": "Activity", "setting": "[8]", "value": 7.23, "unit": "%"}, {"measurement": "selectivity ratio", "setting": "[9]", "value": 7.85}, {"measurement": "Activity", "setting": "[10]", "value": 25.05, "unit": "%"}, {"measurement": "Activity", "setting": "[11]", "value": 22.43, "unit": "%"}, {"measurement": "inhibition at 25 µg/mL", "setting": "[12]", "value": 88.9, "unit": "%"}, {"measurement": "Activity", "setting": "[13]", "value": 19.74, "unit": "%"}, {"measurement": "Activity", "setting": "[14]", "value": 82.74, "unit": "%"}, {"measurement": "IC50", "setting": "[15]", "value": 43, "unit": "µM"}, {"measurement": "Activity", "setting": "[16]", "value": "Tde"}, {"measurement": "IC50", "setting": "[17]", "value": 17.8, "unit": "µM"}, {"measurement": "IC50", "setting": "[18]", "value": "> 60.1", "unit": "µM"}, {"measurement": "inhibition at 25 µg/mL", "setting": "[19]", "value": 96.7, "unit": "%"}, {"measurement": "Activity", "setting": "[20]", "value": 7.51, "unit": "%"}, {"measurement": "EC50", "setting": "[21]", "value": "> 250", "unit": "µg/mL"}, {"measurement": "Activity", "setting": "[22]", "value": 11.47, "unit": "%"}, {"measurement": "Activity", "setting": "[23]", "value": 37.12, "unit": "%"}, {"measurement": "Activity", "setting": "[24]", "value": 85.25, "unit": "%"}, {"measurement": "inhibition at 25 µg/mL", "setting": "[25]", "value": 96.5, "unit": "%"}, {"measurement": "IC50", "setting": "[26]", "value": 11.2, "unit": "µM"}]}
